The source made the active and inactive calls. The calls are words filed in the database; no cut-off is given here.
How the values were obtained:
[1] = Inhibition of rat alpha-glucosidase assessed as p-nitrophenol release at 50 ug/ml
Procedure, shortened: (§1)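 Crude enzyme is the sonicated supernatant of rat intestinal acetone powder in normal saline (100:1 w/v). Sample (5 mg/mL DMSO stock) in 100 mM phosphate buffer, pH 6.8, is preincubated 5 min with enzyme. p-Nitrophenyl-α-D-glucopyranoside (5 mM solution) is added, and p-nitrophenol is read at 405 nm after 5 min. Blanks omit substrate; the control is DMSO. Inhibition % = (1 − B/A) × 100. IC50 is taken by log regression over ≥5 dilutions. n = 3.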

[2] = tested on: Radical scavenging activity; assay: Antioxidant activity assessed as DPPH radical scavenging activity; assay type: functional
Procedure, shortened: (§2)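 DPPH (0.5 mM solution in absolute ethanol) is mixed with test sample (1 mg/mL DMSO stock) in 0.1 M Tris-HCl, pH 7.4. The mixture is shaken, kept in the dark for 30 min, and read at 517 nm. Scavenging % = (1 − B/A) × 100 versus a no-sample control. SC50 comes from logarithmic regression over at least five dilutions. n = 3.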

[3] = tested on: Radical scavenging activity; assay: Antioxidant activity against DPPH radical assessed as concentration required for 50% scavenging activity; assay type: functional; procedure, shortened: as §2
Rattus norvegicus = species: Rattus norvegicus; assay: Inhibition of rat alpha-glucosidase assessed as p-nitrophenol release; procedure, shortened: as §1

Row | Inhibition [1] [%] | Activity (Rattus norvegicus) [µM] | SMILES | SC50 [2] | Scavenging [2] [%] | Activity [3] [µM]
1 | 4.4 | – | COc1ccc(-c2cc(=O)c3c(O)cc(OC)cc3o2)cc1 [APIGENIN DIMETHYLETHER] | inactive | – | –
2 | 28.7 | – | COc1cc(O)c2c(=O)cc(-c3ccccc3)oc2c1 [TECHTOCHRYSIN] | inactive | – | –
3 | 36.5 | – | COc1c2ccoc2cc2oc(-c3ccccc3)cc(=O)c12 [PINNATIN] | inactive | – | –
4 | 25.6 | 335 | O=c1cc(-c2ccc(O)c(O)c2)oc2c1ccc1occc12 | – | 55.1 | 84.6
5 | 58.2 | 104 | COc1c(C(=O)/C=C(\O)c2ccccc2)ccc2occc12 [PONGAMOL] | – | 11.2 | –
6 | 36 | – | COc1c(-c2ccc3c(c2)OCO3)oc2cc(O)ccc2c1=O | – | 68.3 | 39

Second part, the compound before the results:

Row | SMILES | Inhibition [1] [%] | Activity (Rattus norvegicus) [µM] | SC50 [2] | Scavenging [2] [%] | Activity [3] [µM]
7 | COc1c(-c2ccccc2)oc2c(ccc3occc32)c1=O [KARANJIN] | 26.3 | – | inactive | – | –
8 | COc1c(-c2ccc3c(c2)OCO3)oc2c(ccc3occc32)c1=O [PONGAPIN] | 21.4 | – | inactive | – | –
9 | COc1c(C(=O)/C=C(\O)c2ccc3c(c2)OCO3)ccc2occc12 [OVALITENONE] | 29.7 | – | inactive | – | –
10 | O=c1c(O)c(-c2ccc(O)c(O)c2)oc2c1ccc1occc12 | 37.9 | – | – | 64.9 | 21
11 | O=c1cc(-c2ccc3c(c2)OCO3)oc2c1ccc1occc12 [PONGAGLABRONE] | 8.6 | – | inactive | – | –
12 | COc1ccc2c(=O)c(OC)c(-c3ccc(OC)c(OC)c3)oc2c1 [FISETIN TETRAMETHYL ETHER] | 19.7 | – | inactive | – | –
13 | COc1c(-c2ccc3c(c2)OCO3)oc2c3c(ccc2c1=O)OC(C)(C)C=C3 [PONGACHROMENE] | 22.8 | – | inactive | – | –
14 | O=C(O)c1ccc2c(c1)OCO2 [PIPERONYLIC ACID] | 18.4 | – | – | 2.4 | –
